Assay results from ChEMBL document CHEMBL4715835, “Lipidic synthetic alkaloids as SK3 channel modulators. Synthesis and biological evaluation of 2-substituted tetrahydropyridine derivatives with potential anti-metastatic activity” (Eur J Med Chem, 2020).
The source made the active and inactive calls. No cut-off for these calls is given here.

What was measured:
[1] = Toxicity in human skin fibroblasts assessed as reduction in cell number after 48 hrs by Hoechst 33342 staining based assay; type: tissue-based, Fibroblast
Method in brief: (§1)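 4000 cells per well. Cells exposed 24 h after seeding to 6 concentrations ([…]) for 48 h. They were then fixed in cold 90% ethanol/5% acetic acid for 20 min and nuclei stained with Hoechst 33342. Plates imaged on a high-content reader. IC₅₀ calculated; normal diploid skin fibroblasts served as control cells.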

[2] = molecular target: Small conductance calcium-activated potassium channel protein 3 (Homo sapiens) (UniProt Q9UGI6); experiment: Inhibition of SK3 (unknown origin) expressed in HEK293 cells assessed as reduction in channel current at 2 uM with 0 mV holding potential measured within 10 secs by patch clamp electrophysiological method relative to control; type: cell-based; settings: time 10.0 sec
Method in brief: (§2)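 Patch clamp on HEK-293 cells stably expressing SK3 (lentiviral). Compound added acutely; DMSO/methanol was the vehicle, and runs with or without apamin. Ramp from −80 to +80 mV, holding at 0 mV, 500 ms ramps at 4 s intervals. Current analyzed at 0 mV to minimize chloride currents, followed as a time course. Pipette solution adjusted to pH 7.2 with KOH.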

[3] = Toxicity in human MDA-MB-231 cells assessed as reduction in cell number after 48 hrs by Hoechst 33342 staining based assay; method in brief: as §1
[4] = Toxicity in human Caco-2 cells assessed as reduction in cell number after 48 hrs by Hoechst 33342 staining based assay; method in brief: as §1
MDA-MB-435 [5] = experiment: Antimetastatic activity against human MDA-MB-435 cells harboring shRNA assessed as reduction in cell migration at 100 to 300 nM after 24 hrs […]; type: functional, cell-based; settings: dose 100-300 nM
[6] = Toxicity in human PC-3 cells assessed as reduction in cell number after 48 hrs by Hoechst 33342 staining based assay; method in brief: as §1
[7] = molecular target: Small conductance calcium-activated potassium channel protein 3 (Homo sapiens) (UniProt Q9UGI6); experiment: Inhibition of SK3 (unknown origin) expressed in HEK293 cells assessed as reduction in channel current at 2 uM with 0 mV holding potential by patch clamp electrophysiological method; type: cell-based; method in brief: as §2
[8] = molecular target: Small conductance calcium-activated potassium channel protein 3 (Homo sapiens) (UniProt Q9UGI6); experiment: Inhibition of SK3 (unknown origin) expressed in HEK293 cells assessed as reduction in channel current at 2 uM with 0 mV holding potential in presence of -apamin by patch clamp electrophysiological method; type: cell-based; method in brief: as §2
MDA-MB-435 [9] = experiment: Toxicity in human MDA-MB-435 cells assessed as mortality at 1 uM measured after 24 hrs by MTT assay relative to control; type: cell-based; settings: mda-mb-435, 24 h
Method in brief: (§3)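 MTT viability assay: about 4 × 10⁴ MDA-MB-435s cells seeded in triplicate with the molecules (tested series 100 nM, 300 nM, 1 µM, 3 µM, 10 µM) and kept 24 h at 37 °C. Medium was then removed and cells incubated 45 min at 37 °C with tetrazolium salt, which viable cells reduce to formazan. Results given as % mortality.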

[10] = molecular target: Small conductance calcium-activated potassium channel protein 3 (Homo sapiens) (UniProt Q9UGI6); experiment: Inhibition of SK3 in human MDA-MB-435 cells harboring SK3 shRNA assessed as reduction in Ca2+ influx at 300 nM measured after 1 hr by Fura2-AM dye based fluorescence assay; type: cell-based
Method in brief: (§4)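 Constitutive Ca²⁺ entry in MDA-MB-435s shRD or shSK3 cells, measured 48 h after transfection with 30 nM siOrai1 or siCTL. Cells were treated 1 h with compound and loaded with Fura2-AM for 45 min at 37 °C. They were then resuspended in Ca²⁺-free solution for 20 s before 2 mM CaCl₂ was added. Emission read at 510 nm with 340/380 nm excitation. Steady-state signal normalized to control. Three experiments in triplicate.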

MDA-MB-435 [11] = experiment: Antimetastatic activity against human MDA-MB-435 cells assessed as reduction in cell migration at 100 to 300 nM after 24 hrs by crystal violet staining based assay relative to control; design: scale not given: the % may be the effect or the level left; settings: dose 100-300 nM
MDA-MB-435 [12] = experiment: Antimetastatic activity against human MDA-MB-435 cells assessed as reduction in cell migration at 1 uM after 24 hrs by […] relative to control; type: functional; design: scale not given: the % may be the effect or the level left
[13] = Toxicity in human HCT-116 cells assessed as reduction in cell number after 48 hrs by Hoechst 33342 staining based assay; method in brief: as §1
MDA-MB-435 [14] = experiment: Toxicity in human MDA-MB-435 cells assessed as mortality at 10 uM measured after 24 hrs by MTT assay relative to control; type: cell-based; settings: mda-mb-435, 24 h; method in brief: as §3
[15] = Toxicity in human MCF7 cells assessed as reduction in cell number after 48 hrs by Hoechst 33342 staining based assay; method in brief: as §1
[16] = molecular target: ORAI1/STIM1 (Homo sapiens) (UniProt Q96D31+Q13586); experiment: Inhibition of STIM1/Orai1 (unknown origin) expressed in HEK293 cells assessed as reduction in Ca2+-release activated Ca2+ entry current at 2 uM by whole cell patch clamp electrophysiological method; type: cell-based
[17] = Toxicity in human Huh-7 cells assessed as reduction in cell number after 48 hrs by Hoechst 33342 staining based assay; method in brief: as §1
MDA-MB-435 [18] = experiment: Effect on calcium influx in human MDA-MB-435 cells harboring siRNA and siCTL at 300 nM measured after 1 hr by Fura2-AM dye based fluorescence assay; type: functional, cell-based; method in brief: as §4
MDA-MB-435 [19] = experiment: Inhibition of SK3/Orai1 in human MDA-MB-435 cells harboring SK3 shRNA assessed as reduction in Ca2+ influx at 300 nM measured after 1 hr by Fura2-AM dye based fluorescence assay relative to control; type: cell-based; method in brief: as §4
MDA-MB-435 [20] = experiment: Effect on calcium influx in human MDA-MB-435 cells harboring siRNA and siOrai1 at 300 nM measured after 1 hr by Fura2-AM dye based fluorescence assay; type: functional, cell-based; method in brief: as §4
[21] = Toxicity in human NCI-H727 cells assessed as reduction in cell number after 48 hrs by Hoechst 33342 staining based assay; method in brief: as §1
MDA-MB-435 [22] = experiment: Toxicity in human MDA-MB-435 cells assessed as mortality at 3 uM measured after 24 hrs by MTT assay relative to control; type: cell-based; settings: mda-mb-435, 24 h; method in brief: as §3

Sequence of Small conductance calcium-activated potassium channel protein 3 (Homo sapiens) (Q9UGI6 whole entry): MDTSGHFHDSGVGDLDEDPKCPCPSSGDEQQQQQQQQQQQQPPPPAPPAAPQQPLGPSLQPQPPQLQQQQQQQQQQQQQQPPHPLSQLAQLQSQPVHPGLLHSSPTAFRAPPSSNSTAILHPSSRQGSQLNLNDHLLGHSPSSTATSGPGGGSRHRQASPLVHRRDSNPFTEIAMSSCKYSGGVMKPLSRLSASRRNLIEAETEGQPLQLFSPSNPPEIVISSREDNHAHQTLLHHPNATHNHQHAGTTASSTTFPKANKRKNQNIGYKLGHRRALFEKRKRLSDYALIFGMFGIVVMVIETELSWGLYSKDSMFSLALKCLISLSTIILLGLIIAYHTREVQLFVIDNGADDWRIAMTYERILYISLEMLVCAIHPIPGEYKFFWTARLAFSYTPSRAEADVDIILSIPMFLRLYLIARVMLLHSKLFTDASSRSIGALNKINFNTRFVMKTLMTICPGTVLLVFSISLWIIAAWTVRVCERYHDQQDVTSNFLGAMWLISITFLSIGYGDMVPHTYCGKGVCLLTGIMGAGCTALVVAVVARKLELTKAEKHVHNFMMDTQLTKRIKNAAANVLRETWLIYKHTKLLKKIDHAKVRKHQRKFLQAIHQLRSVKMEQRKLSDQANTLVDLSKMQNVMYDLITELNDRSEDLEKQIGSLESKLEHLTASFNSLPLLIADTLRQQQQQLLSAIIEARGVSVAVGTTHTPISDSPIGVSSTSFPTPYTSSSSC
Sequence of ORAI1/STIM1 (Homo sapiens) (Q13586 23-685 partner limits assumed): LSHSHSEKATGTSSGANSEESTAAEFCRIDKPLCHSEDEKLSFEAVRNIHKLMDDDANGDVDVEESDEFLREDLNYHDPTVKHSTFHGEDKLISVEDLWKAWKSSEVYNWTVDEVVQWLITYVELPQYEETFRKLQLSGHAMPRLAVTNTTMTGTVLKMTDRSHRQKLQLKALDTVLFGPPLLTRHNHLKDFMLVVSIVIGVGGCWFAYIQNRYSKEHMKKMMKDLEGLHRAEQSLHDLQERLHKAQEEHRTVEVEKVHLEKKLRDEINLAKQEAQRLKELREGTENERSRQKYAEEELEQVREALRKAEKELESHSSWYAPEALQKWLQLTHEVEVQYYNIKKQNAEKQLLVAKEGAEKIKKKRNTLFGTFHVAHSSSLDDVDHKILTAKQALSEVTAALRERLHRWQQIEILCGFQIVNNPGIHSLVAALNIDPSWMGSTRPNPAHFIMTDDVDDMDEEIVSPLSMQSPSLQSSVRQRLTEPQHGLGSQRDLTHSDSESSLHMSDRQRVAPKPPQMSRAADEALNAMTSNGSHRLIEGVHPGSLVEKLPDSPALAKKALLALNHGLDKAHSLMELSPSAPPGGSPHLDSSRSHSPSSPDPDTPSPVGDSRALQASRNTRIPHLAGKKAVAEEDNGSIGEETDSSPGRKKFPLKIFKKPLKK
Sequence of ORAI1/STIM1 (Homo sapiens) (Q96D31 whole entry): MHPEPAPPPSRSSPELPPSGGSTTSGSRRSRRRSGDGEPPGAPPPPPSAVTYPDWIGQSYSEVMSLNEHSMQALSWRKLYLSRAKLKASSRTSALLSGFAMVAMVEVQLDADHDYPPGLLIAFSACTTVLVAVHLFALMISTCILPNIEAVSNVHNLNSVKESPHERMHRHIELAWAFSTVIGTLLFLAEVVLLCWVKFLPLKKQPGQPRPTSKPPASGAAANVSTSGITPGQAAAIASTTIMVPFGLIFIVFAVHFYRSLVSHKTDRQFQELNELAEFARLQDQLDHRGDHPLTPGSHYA

For `CCCCCCCCCCCCCCCCC[C@H](O)C[C@@H]1C=CCCN1C`, the IC50 at 48 h [1] was > 25 µM, the inhibition [2] was 50% and the IC50 at 48 h [3] was > 25 µM. The IC50 at 48 h [4] was 16 µM, the Activity (MDA-MB-435 [5]) was “inactive” and the IC50 at 48 h [6] was > 25 µM. The inhibition [7] was 90%, the inhibition [8] was “Active” and the mortality (MDA-MB-435 [9]) was 0%. For the same compound, the inhibition [10] was “inactive”, the Activity (MDA-MB-435 [11]) was “<=60%” and the Activity (MDA-MB-435 [12]) was “<=60%”. The IC50 at 48 h [13] was > 25 µM, the mortality (MDA-MB-435 [14]) was 0% and the IC50 at 48 h [15] was > 25 µM. For the same compound, the inhibition [16] was “inactive”, the IC50 at 48 h [17] was > 25 µM and the Activity (MDA-MB-435 [18]) was “inactive”. For the same compound, the inhibition (MDA-MB-435 [19]) was < 40%, the Activity (MDA-MB-435 [20]) was “inactive” and the IC50 at 48 h [21] was > 25 µM.
With `CCCCCCCCCCCCCCCCCCC[C@@H](O)C[C@@H]1C=CCCN1C` the IC50 at 48 h [1] was > 25 µM, the IC50 at 48 h [3] was > 25 µM and the IC50 at 48 h [4] was > 25 µM. For the same compound, the mortality (MDA-MB-435 [22]) was 30%, the IC50 at 48 h [6] was > 25 µM and the mortality (MDA-MB-435 [9]) was 20%. The IC50 at 48 h [13] was > 25 µM, the IC50 at 48 h [15] was > 25 µM and the IC50 at 48 h [17] was > 25 µM. For the same compound, the IC50 at 48 h [21] was > 25 µM.
In the case of `CCCCCCCCCCCCCCCCCCC[C@H](C[C@@H]1C=CCCN1C)OC(C)=O`, the IC50 at 48 h [1] is reported as > 25 µM, the IC50 at 48 h [3] is reported as > 25 µM and the IC50 at 48 h [4] is reported as 17 µM. For the same compound, the IC50 at 48 h [6] was > 25 µM, the mortality (MDA-MB-435 [9]) was 0% and the IC50 at 48 h [13] was > 25 µM. For the same compound, the mortality (MDA-MB-435 [14]) was 20%, the IC50 at 48 h [15] was > 25 µM and the IC50 at 48 h [17] was > 25 µM. For the same compound, the IC50 at 48 h [21] was > 25 µM.
For `CCCCCCCCCCCCCCCCCC(Cc1ccccn1)OC` (centres undefined), the mortality (MDA-MB-435 [9]) was 0% and the mortality (MDA-MB-435 [14]) was 0%.
For `CCCCCCCCCCCCCCCCC[C@@H](O)C[C@@H]1C=CCCN1C`, the IC50 at 48 h [1] was > 25 µM, the IC50 at 48 h [3] was > 25 µM and the IC50 at 48 h [4] was 21 µM. For the same compound, the IC50 at 48 h [6] was > 25 µM, the mortality (MDA-MB-435 [9]) was 0% and the IC50 at 48 h [13] was > 25 µM. For the same compound, the mortality (MDA-MB-435 [14]) was 80%, the IC50 at 48 h [15] was > 25 µM and the IC50 at 48 h [17] was > 25 µM. The IC50 at 48 h [21] was > 25 µM.
With `CCCCCCCC/C=C\CCCCCCC[C@H](O)C[C@@H]1C=CCCN1C` the IC50 at 48 h [1] was 25 µM, the IC50 at 48 h [3] was 14 µM and the IC50 at 48 h [4] was 6 µM. It also gave a mortality (MDA-MB-435 [22]) of 40%, an IC50 at 48 h [6] of 19 µM and a mortality (MDA-MB-435 [9]) of 30%. For the same compound, the IC50 at 48 h [13] was 15 µM, the IC50 at 48 h [15] was 18 µM and the IC50 at 48 h [17] was 24 µM. The IC50 at 48 h [21] was > 25 µM.
Work on `CCCCCCCCCCCCCCCCCCCC(O)Cc1ccccn1` (centres undefined) yielded a mortality (MDA-MB-435 [22]) of 20% and a mortality (MDA-MB-435 [9]) of 20%.
Compound `CCCCCCCC/C=C\CCCCCCCC(Cc1ccccn1)OC` (centres undefined) has a mortality (MDA-MB-435 [22]) of 25% and a mortality (MDA-MB-435 [9]) of 20%.
With `CCCCCCCCCCCCCCCCC[C@@H](C[C@@H]1C=CCCN1C)OC(C)=O` the IC50 at 48 h [1] was 24 µM, the IC50 at 48 h [3] was 22 µM and the IC50 at 48 h [4] was 9 µM. For the same compound, the IC50 at 48 h [6] was 26 µM, the mortality (MDA-MB-435 [9]) was 0% and the IC50 at 48 h [13] was 24 µM. For the same compound, the mortality (MDA-MB-435 [14]) was 20%, the IC50 at 48 h [15] was > 25 µM and the IC50 at 48 h [17] was > 25 µM. For the same compound, the IC50 at 48 h [21] was > 25 µM.
Work on `CCCCCCCC/C=C\CCCCCCCC(O)Cc1ccccn1` (centres undefined) yielded a mortality (MDA-MB-435 [22]) of 25% and a mortality (MDA-MB-435 [9]) of 20%.
